Measured values reported in PMC9321909 (British Journal of Haematology, 2022).
“Also recorded” adds a separate entry of the source.

Assays:
[1] = format: in vivo, human (Chinese patients)
[2] = Safety: treatment-emergent adverse events, NCI CTCAE v4.03; format: in vivo, human (Chinese patients)
Method in brief: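 Patients took oral test compound at 320 mg QD or 160 mg BID until progression or unacceptable toxicity. AEs were graded per NCI CTCAE v4.03, and treatment-emergent AEs were summarized. AEs of special interest included haemorrhage, atrial fibrillation/flutter, hypertension, second primary malignancies, tumour lysis syndrome, infections and cytopenias. Percentages use patients receiving ≥1 dose as the denominator.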

C=CC(=O)N1CCC([C@@H]2CCNc3c(C(N)=O)c(-c4ccc(Oc5ccccc5)cc4)nn32)CC1 [zanubrutinib]
half-life ([1]; human, plasma, oral): 2.3 to 3.4 h | time of C max post dose ([1]; oral 160 mg and 320 mg doses): ~ 2 h | Anaemia, TEAE any grade ([2]; 160 mg BID (n = 34)): 12 (35.3) n (%) | Anaemia, grade ≥ 3 TEAE ([2]; 160 mg BID (n = 34)): 4 (11.8) n (%) | Atrial fibrillation/flutter, any grade TEAE of special interest ([2]; 160 mg BID (n = 34)): 0 (0.0) n (%) | Cough, TEAE any grade ([2]; 160 mg BID (n = 34)): 5 (14.7) n (%) | Cytopenias: Anaemia, any grade TEAE of special interest ([2]; 160 mg BID (n = 34)): 14 (41.2) n (%) | Cytopenias: Neutropenia, any grade TEAE of special interest ([2]; 160 mg BID (n = 34)): 18 (52.9) n (%) | Cytopenias: Thrombocytopenia, any grade TEAE of special interest ([2]; 160 mg BID (n = 34)): 9 (26.5) n (%) | Haemorrhage, any grade TEAE of special interest ([2]; 160 mg BID (n = 34)): 11 (32.4) n (%) | Hematuria, TEAE any grade ([2]; 160 mg BID (n = 34)): 6 (17.6) n (%) | Hypertension, any grade TEAE of special interest ([2]; 160 mg BID (n = 34)): 0 (0.0) n (%) | Hyperuricemia, TEAE any grade ([2]; 160 mg BID (n = 34)): 6 (17.6) n (%) | Infections, any grade TEAE of special interest ([2]; 160 mg BID (n = 34)): 19 (55.9) n (%) | Major haemorrhage, any grade TEAE of special interest ([2]; 160 mg BID (n = 34)): 1 (2.9) n (%) | Neutropenia, grade ≥ 3 TEAE ([2]; 160 mg BID (n = 34)): 4 (11.8) n (%) | Neutrophil count decreased, TEAE any grade ([2]; 160 mg BID (n = 34)): 17 (50.0) n (%) | Neutrophil count decreased, grade ≥ 3 TEAE ([2]; 160 mg BID (n = 34)): 6 (17.6) n (%) | Patients with ≥1 TEAE of special interest, any grade ([2]; 160 mg BID (n = 34)): 30 (88.2) n (%) | Patients with ≥1 any‐grade TEAE ([2]; 160 mg BID (n = 34)): 33 (97.1) n (%) | Patients with ≥1 grade 3 or higher TEAE ([2]; 160 mg BID (n = 34)): 18 (52.9) n (%) | Platelet count decreased, TEAE any grade ([2]; 160 mg BID (n = 34)): 8 (23.5) n (%) | Platelet count decreased, grade ≥ 3 TEAE ([2]; 160 mg BID (n = 34)): 1 (2.9) n (%) | Pneumonia, TEAE any grade ([2]; 160 mg BID (n = 34)): 6 (17.6) n (%) | Pneumonia, grade ≥ 3 TEAE ([2]; 160 mg BID (n = 34)): 3 (8.8) n (%) | Rash, TEAE any grade ([2]; 160 mg BID (n = 34)): 8 (23.5) n (%) | Second primary malignancies, any grade TEAE of special interest ([2]; 160 mg BID (n = 34)): 0 (0.0) n (%) | Thrombocytopenia, grade ≥ 3 TEAE ([2]; 160 mg BID (n = 34)): 1 (2.9) n (%) | Tumour lysis syndrome, any grade TEAE of special interest ([2]; 160 mg BID (n = 34)): 0 (0.0) n (%) | Upper respiratory tract infection, TEAE any grade ([2]; 160 mg BID (n = 34)): 10 (29.4) n (%) | Upper respiratory tract infection, grade ≥ 3 TEAE ([2]; 160 mg BID (n = 34)): 2 (5.9) n (%) | Weight increased, TEAE any grade ([2]; 160 mg BID (n = 34)): 5 (14.7) n (%) | White blood cell count decreased, TEAE any grade ([2]; 160 mg BID (n = 34)): 11 (32.4) n (%) | White blood cell count decreased, grade ≥ 3 TEAE ([2]; 160 mg BID (n = 34)): 1 (2.9) n (%) | White blood cell count increased, grade ≥ 3 TEAE ([2]; 160 mg BID (n = 34)): 2 (5.9) n (%) | Anaemia, TEAE any grade ([2]; 320 mg QD (n = 10)): 4 (40.0) n (%) | Anaemia, grade ≥ 3 TEAE ([2]; 320 mg QD (n = 10)): 1 (10.0) n (%) | Atrial fibrillation/flutter, any grade TEAE of special interest ([2]; 320 mg QD (n = 10)): 0 (0.0) n (%) | Cough, TEAE any grade ([2]; 320 mg QD (n = 10)): 3 (30.0) n (%) | Cytopenias: Anaemia, any grade TEAE of special interest ([2]; 320 mg QD (n = 10)): 4 (40.0) n (%) | Cytopenias: Neutropenia, any grade TEAE of special interest ([2]; 320 mg QD (n = 10)): 7 (70.0) n (%) | Cytopenias: Thrombocytopenia, any grade TEAE of special interest ([2]; 320 mg QD (n = 10)): 3 (30.0) n (%) | Haemorrhage, any grade TEAE of special interest ([2]; 320 mg QD (n = 10)): 4 (40.0) n (%) | Hematuria, TEAE any grade ([2]; 320 mg QD (n = 10)): 3 (30.0) n (%) | Hypertension, any grade TEAE of special interest ([2]; 320 mg QD (n = 10)): 1 (10.0) n (%) | Hyperuricemia, TEAE any grade ([2]; 320 mg QD (n = 10)): 3 (30.0) n (%) | Infections, any grade TEAE of special interest ([2]; 320 mg QD (n = 10)): 7 (70.0) n (%) | Major haemorrhage, any grade TEAE of special interest ([2]; 320 mg QD (n = 10)): 0 (0.0) n (%) | Neutropenia, grade ≥ 3 TEAE ([2]; 320 mg QD (n = 10)): 0 (0.0) n (%) | Neutrophil count decreased, TEAE any grade ([2]; 320 mg QD (n = 10)): 7 (70.0) n (%) | Neutrophil count decreased, grade ≥ 3 TEAE ([2]; 320 mg QD (n = 10)): 5 (50.0) n (%) | Patients with ≥1 TEAE of special interest, any grade ([2]; 320 mg QD (n = 10)): 10 (100.0) n (%) | Patients with ≥1 any‐grade TEAE ([2]; 320 mg QD (n = 10)): 10 (100.0) n (%) | Patients with ≥1 grade 3 or higher TEAE ([2]; 320 mg QD (n = 10)): 6 (60.0) n (%) | Platelet count decreased, TEAE any grade ([2]; 320 mg QD (n = 10)): 2 (20.0) n (%) | Platelet count decreased, grade ≥ 3 TEAE ([2]; 320 mg QD (n = 10)): 1 (10.0) n (%) | Pneumonia, TEAE any grade ([2]; 320 mg QD (n = 10)): 3 (30.0) n (%) | Pneumonia, grade ≥ 3 TEAE ([2]; 320 mg QD (n = 10)): 0 (0.0) n (%) | Rash, TEAE any grade ([2]; 320 mg QD (n = 10)): 2 (20.0) n (%) | Second primary malignancies, any grade TEAE of special interest ([2]; 320 mg QD (n = 10)): 0 (0.0) n (%) | Thrombocytopenia, grade ≥ 3 TEAE ([2]; 320 mg QD (n = 10)): 1 (10.0) n (%) | Tumour lysis syndrome, any grade TEAE of special interest ([2]; 320 mg QD (n = 10)): 0 (0.0) n (%) | Upper respiratory tract infection, TEAE any grade ([2]; 320 mg QD (n = 10)): 5 (50.0) n (%) | Upper respiratory tract infection, grade ≥ 3 TEAE ([2]; 320 mg QD (n = 10)): 2 (20.0) n (%) | Weight increased, TEAE any grade ([2]; 320 mg QD (n = 10)): 3 (30.0) n (%) | White blood cell count decreased, TEAE any grade ([2]; 320 mg QD (n = 10)): 3 (30.0) n (%) | White blood cell count decreased, grade ≥ 3 TEAE ([2]; 320 mg QD (n = 10)): 1 (10.0) n (%) | White blood cell count increased, grade ≥ 3 TEAE ([2]; 320 mg QD (n = 10)): 1 (10.0) n (%) | Anaemia, TEAE any grade ([2]; Total (N = 44)): 16 (36.4) n (%) | Anaemia, grade ≥ 3 TEAE ([2]; Total (N = 44)): 5 (11.4) n (%) | Atrial fibrillation/flutter, any grade TEAE of special interest ([2]; Total (N = 44)): 0 (0.0) n (%) | Cough, TEAE any grade ([2]; Total (N = 44)): 8 (18.2) n (%) | Cytopenias: Anaemia, any grade TEAE of special interest ([2]; Total (N = 44)): 18 (40.9) n (%) | Cytopenias: Neutropenia, any grade TEAE of special interest ([2]; Total (N = 44)): 25 (56.8) n (%) | Cytopenias: Thrombocytopenia, any grade TEAE of special interest ([2]; Total (N = 44)): 12 (27.3) n (%) | Haemorrhage, any grade TEAE of special interest ([2]; Total (N = 44)): 15 (34.1) n (%) | Hematuria, TEAE any grade ([2]; Total (N = 44)): 9 (20.5) n (%) | Hypertension, any grade TEAE of special interest ([2]; Total (N = 44)): 1 (2.3) n (%) | Hyperuricemia, TEAE any grade ([2]; Total (N = 44)): 9 (20.5) n (%) | Infections, any grade TEAE of special interest ([2]; Total (N = 44)): 26 (59.1) n (%) | Major haemorrhage, any grade TEAE of special interest ([2]; Total (N = 44)): 1 (2.3) n (%) | Neutropenia, grade ≥ 3 TEAE ([2]; Total (N = 44)): 4 (9.1) n (%) | Neutrophil count decreased, TEAE any grade ([2]; Total (N = 44)): 24 (54.5) n (%) | Neutrophil count decreased, grade ≥ 3 TEAE ([2]; Total (N = 44)): 11 (25.0) n (%) | Patients with ≥1 TEAE of special interest, any grade ([2]; Total (N = 44)): 40 (90.9) n (%) | Patients with ≥1 any‐grade TEAE ([2]; Total (N = 44)): 43 (97.7) n (%) | Patients with ≥1 grade 3 or higher TEAE ([2]; Total (N = 44)): 24 (54.5) n (%) | Platelet count decreased, TEAE any grade ([2]; Total (N = 44)): 10 (22.7) n (%) | Platelet count decreased, grade ≥ 3 TEAE ([2]; Total (N = 44)): 2 (4.5) n (%) | Pneumonia, TEAE any grade ([2]; Total (N = 44)): 9 (20.5) n (%) | Pneumonia, grade ≥ 3 TEAE ([2]; Total (N = 44)): 3 (6.8) n (%) | Rash, TEAE any grade ([2]; Total (N = 44)): 10 (22.7) n (%) | Second primary malignancies, any grade TEAE of special interest ([2]; Total (N = 44)): 0 (0.0) n (%) | Thrombocytopenia, grade ≥ 3 TEAE ([2]; Total (N = 44)): 2 (4.5) n (%) | Tumour lysis syndrome, any grade TEAE of special interest ([2]; Total (N = 44)): 0 (0.0) n (%) | Upper respiratory tract infection, TEAE any grade ([2]; Total (N = 44)): 15 (34.1) n (%) | Upper respiratory tract infection, grade ≥ 3 TEAE ([2]; Total (N = 44)): 4 (9.1) n (%) | Weight increased, TEAE any grade ([2]; Total (N = 44)): 8 (18.2) n (%) | White blood cell count decreased, TEAE any grade ([2]; Total (N = 44)): 14 (31.8) n (%) | White blood cell count decreased, grade ≥ 3 TEAE ([2]; Total (N = 44)): 2 (4.5) n (%) | White blood cell count increased, grade ≥ 3 TEAE ([2]; Total (N = 44)): 3 (6.8) n (%) | AEs leading to dose reduction ([2]; all 44 patients): no AEs leading to dose reduction | neutrophil count decreased, most common adverse event (any grade) ([2]; all 44 patients): 54.5% | neutrophil count decreased, most common grade 3 or higher AE ([2]; all 44 patients): 25.0% | patients with AEs leading to dose interruption ([2]; all 44 patients): 18.2% | patients with AEs leading to treatment discontinuation ([2]; all 44 patients): 4.5% | reports of second primary malignancies, tumour lysis syndrome, atrial fibrillation/flutter ([2]; all 44 patients): no reports | grade of haemorrhagic events ([2]; all events except one non‐serious grade 3 purpura): grade 1–2; also recorded: grade 1 or 2 | dose‐limiting toxicity (DLT) events ([2]; part I, 160 mg BID and 320 mg QD): No DLT events
